Results as given in ChEMBL document CHEMBL1146117, “Inhibitors of human mitotic kinesin Eg5: characterization of the 4-phenyl-tetrahydroisoquinoline lead series” (Bioorg Med Chem Lett, 2006).
One block for each compound: values may come before it.

Legend:
[1] = tested on: A2780; experiment: Antiproliferative activity against human A2780 cells; assay type: functional, cell-based
Summary of the method: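 A2780 ovarian carcinoma cells were exposed to compound for 72 h. IC50 derived from dose–response curves of triplicate data points, reported as the mean ± SD of three independent experiments.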

[2] = target: T1, Kinesin-like protein KIF11 (Homo sapiens, UniProt P52732); experiment: Inhibition of Eg5 by ATPase assay; assay type: functional
T1 sequence (P52732 whole entry): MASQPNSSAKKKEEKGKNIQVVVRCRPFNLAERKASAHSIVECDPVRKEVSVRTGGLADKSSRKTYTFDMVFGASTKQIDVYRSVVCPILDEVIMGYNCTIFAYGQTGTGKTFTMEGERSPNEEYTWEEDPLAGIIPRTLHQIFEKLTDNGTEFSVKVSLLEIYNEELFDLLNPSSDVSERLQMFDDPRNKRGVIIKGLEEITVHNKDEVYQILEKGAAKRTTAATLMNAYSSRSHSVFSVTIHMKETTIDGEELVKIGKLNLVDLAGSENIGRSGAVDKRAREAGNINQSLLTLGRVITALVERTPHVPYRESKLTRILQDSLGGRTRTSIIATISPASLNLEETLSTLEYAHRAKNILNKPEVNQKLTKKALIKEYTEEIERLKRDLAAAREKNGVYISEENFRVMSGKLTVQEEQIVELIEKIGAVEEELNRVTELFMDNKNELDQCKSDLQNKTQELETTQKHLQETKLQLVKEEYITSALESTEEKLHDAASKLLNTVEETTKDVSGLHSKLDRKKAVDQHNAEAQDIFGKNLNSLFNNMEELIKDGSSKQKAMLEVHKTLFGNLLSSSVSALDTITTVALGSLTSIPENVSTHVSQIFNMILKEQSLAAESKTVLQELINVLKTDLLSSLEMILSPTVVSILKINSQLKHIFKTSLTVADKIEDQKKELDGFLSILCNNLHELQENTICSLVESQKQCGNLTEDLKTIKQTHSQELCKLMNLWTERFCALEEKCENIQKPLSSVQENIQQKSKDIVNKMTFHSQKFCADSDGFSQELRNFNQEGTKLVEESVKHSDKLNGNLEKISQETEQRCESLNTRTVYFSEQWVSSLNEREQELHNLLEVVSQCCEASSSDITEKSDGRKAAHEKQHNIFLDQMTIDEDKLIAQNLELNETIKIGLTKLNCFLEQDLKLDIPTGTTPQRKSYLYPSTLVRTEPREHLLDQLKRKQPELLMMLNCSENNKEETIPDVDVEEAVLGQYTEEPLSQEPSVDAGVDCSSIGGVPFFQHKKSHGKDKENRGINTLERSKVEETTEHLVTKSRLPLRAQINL
Summary of the method: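 Eg5 motor-domain protein ATPase activity read with a Kinase-Glo luminescent ATP kit. IC50 taken from dose–response curves of triplicate data points. Values are means ± SD of three independent experiments.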

[3] = tested on: MDA-MB-231; experiment: Antiproliferative activity against human MDA-MB-231 cells; assay type: functional, cell-based
Summary of the method: (§1)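 Each tumour cell line in the panel was exposed to compound for 72 h, and IC50 was determined after that exposure.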

[4] = tested on: A2780; experiment: Antiproliferative activity against human A2780-TAXR cells; assay type: functional, cell-based; summary of the method: as §1
[5] = tested on: A2780; experiment: Mitotic index in A2780 cells at M phase at 0.257 uM; assay type: functional, Homo sapiens
Summary of the method: (§2)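 A2780 cells were treated for 17 h at 0.257 or 0.328 µM, with nocodazole 0.1 µM as positive control and DMSO 0.08% as negative control. Cell-cycle profile (% G1, S, G2+M) and mitotic index (% cells in M phase) were quantified by flow cytometry.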

[6] = tested on: A2780; experiment: Antiproliferative activity against human A2780S cells; assay type: functional, cell-based; summary of the method: as §1
[7] = tested on: MDA-MB-468; experiment: Antiproliferative activity against human MDA-MB-468 cells; assay type: functional, cell-based; summary of the method: as §1
[8] = tested on: A2780; experiment: Cell cycle arrest in A2780 cells by accumulation at S phase at 0.328 uM; assay type: functional, Homo sapiens; summary of the method: as §2
[9] = tested on: HCT-116; experiment: Antiproliferative activity against human HCT116 cells; assay type: functional, cell-based; summary of the method: as §1
[10] = tested on: A2780; experiment: Cell cycle arrest in A2780 cells by accumulation at G1 phase at 0.257 uM; assay type: functional, Homo sapiens; summary of the method: as §2
[11] = tested on: SW-620; experiment: Antiproliferative activity against human SW620 cells; assay type: functional, cell-based; summary of the method: as §1
[12] = tested on: LNCaP; experiment: Antiproliferative activity against human LNCaP cells; assay type: functional, cell-based; summary of the method: as §1
[13] = tested on: M109; experiment: Antiproliferative activity against mouse M109 cells; assay type: functional, cell-based; summary of the method: as §1
[14] = tested on: NCI-H446; experiment: Antiproliferative activity against human NCI-H446 cells; assay type: functional, cell-based; summary of the method: as §1
[15] = tested on: A2780; experiment: Cell cycle arrest in A2780 cells by accumulation at G2/M phase at 0.257 uM; assay type: functional, Homo sapiens; summary of the method: as §2
[16] = tested on: A2780; experiment: Mitotic index in A2780 cells at M phase at 0.328 uM; assay type: functional, Homo sapiens; summary of the method: as §2
[17] = tested on: A2780; experiment: Cell cycle arrest in A2780 cells by accumulation at G2/M phase at 0.328 uM; assay type: functional, Homo sapiens; summary of the method: as §2
[18] = tested on: A2780; experiment: Cell cycle arrest in A2780 cells by accumulation at G1 phase at 0.328 uM; assay type: functional, Homo sapiens; summary of the method: as §2
[19] = tested on: DU-145; experiment: Antiproliferative activity against human Du145 cells; assay type: functional, cell-based; summary of the method: as §1
[20] = tested on: A2780; experiment: Cell cycle arrest in A2780 cells by accumulation at S phase at 0.257 uM; assay type: functional, Homo sapiens; summary of the method: as §2
[21] = tested on: PC-3; experiment: Antiproliferative activity against human PC3 cells; assay type: functional, cell-based; summary of the method: as §1
[22] = tested on: CCRF-CEM; experiment: Antiproliferative activity against human CCRF-CEM cells; assay type: functional, cell-based; summary of the method: as §1
[23] = tested on: P388; experiment: Antiproliferative activity against mouse P388 cells; assay type: functional, cell-based; summary of the method: as §1
[24] = tested on: SHP77; experiment: Antiproliferative activity against human SHP77 cells; assay type: functional, cell-based; summary of the method: as §1

- IC50 [1]: 2050 nM
- IC50 [2]: 4710 nM
SMILES: Cc1cccc2c1CN(C(=O)N(C)C)CC2c1cccc(O)c1 (stereo not drawn)

- IC50 [1]: 186 nM
- IC50 [2]: 344 nM
SMILES: CCc1cccc2c1CN(C(=O)N(C)C)CC2c1cccc(O)c1 (stereo not drawn)

- IC50 [1]: 234 nM
- IC50 [3]: 480 nM
- IC50 [4]: 215 nM
- IC50 [6]: 267 nM
- IC50 [7]: 350 nM
- IC50 [9]: 259 nM
- IC50 [11]: 466 nM
- IC50 [12]: 807 nM
- IC50 [14]: 360 nM
- IC50 [19]: 484 nM
- IC50 [21]: 223 nM
- IC50 [22]: 282 nM
- IC50 [23]: 460 nM
SMILES: Cc1ccc2c(c1C)CN(C(=O)N(C)C)C[C@@H]2c1cccc(O)c1
- Activity [5]: 39.3%
- Activity [8]: 5.9%
- Activity [10]: 9.1%
- IC50 [13]: 259 nM
- Activity [15]: 73.2%
- Activity [16]: 52.2%
- Activity [17]: 84%
- Activity [18]: 3.1%
- Activity [20]: 11.8%
- IC50 [24]: 261 nM

- IC50 [2]: > 25000 nM
SMILES: CN(C)C(=O)N1Cc2c(Br)cccc2C(c2cccc(O)c2)C1 (stereo not drawn)

- IC50 [1]: 851 nM
- IC50 [2]: 595 nM
SMILES: Cc1ccc2c(c1)CN(C(=O)N(C)C)CC2c1cccc(O)c1 (stereo not drawn)

- IC50 [2]: > 25000 nM
SMILES: Cc1ccc2c(c1C)CN(C(=O)N(C)C)CC2c1ccc(O)cc1 (stereo not drawn)

- IC50 [1]: 376 nM
- IC50 [2]: 306 nM
SMILES: Cc1ccc2c(c1C)CN(C(=O)N(C)C)CC2c1cccc(O)c1 (stereo not drawn)

Continued, compound first:

SMILES: CN(C)C(=O)N1Cc2cc(Cl)ccc2C(c2cccc(O)c2)C1 (stereo not drawn)
- IC50 [1]: 1190 nM
- IC50 [2]: 2490 nM

SMILES: CN(C)C(=O)N1Cc2cc(Br)ccc2C(c2cccc(O)c2)C1 (stereo not drawn)
- IC50 [1]: 879 nM
- IC50 [2]: 808 nM

SMILES: CC(=O)N1Cc2c(ccc(C)c2C)C(c2ccccc2)C1 (stereo not drawn)
- IC50 [2]: 17900 nM

SMILES: CCN1Cc2c(ccc(C)c2C)C(c2ccccc2)C1 (stereo not drawn)
- IC50 [1]: 5300 nM
- IC50 [2]: 25200 nM

SMILES: COC(=O)N1Cc2c(ccc(C)c2C)C(c2ccccc2)C1 (stereo not drawn)
- IC50 [2]: 14400 nM

SMILES: CN(C)C(=O)N1Cc2cc(F)ccc2C(c2cccc(O)c2)C1 (stereo not drawn)
- IC50 [2]: > 25000 nM

SMILES: Cc1ccc2c(c1C)CN(CCCCN(C)C)CC2c1ccccc1 (stereo not drawn)
- IC50 [1]: 1860 nM
- IC50 [2]: 5360 nM

SMILES: Cc1ccc2c(c1C)CN(CCc1ccccc1)CC2c1ccccc1 (stereo not drawn)
- IC50 [2]: > 25000 nM

SMILES: Cc1ccc2c(c1C)CN(C(=O)N1CCOCC1)CC2c1ccccc1 (stereo not drawn)
- IC50 [2]: 22300 nM

SMILES: CN(C)C(=O)N1Cc2cc(I)ccc2C(c2cccc(O)c2)C1 (stereo not drawn)
- IC50 [1]: 363 nM
- IC50 [2]: 317 nM

SMILES: Cc1ccc2c(c1C)CN(C)CC2c1ccccc1 (stereo not drawn)
- IC50 [1]: 7300 nM
- IC50 [2]: 18400 nM

SMILES: Cc1ccc2c(c1C)CN(CCCN(C)C)CC2c1ccccc1 (stereo not drawn)
- IC50 [1]: 3240 nM
- IC50 [2]: 8880 nM

SMILES: Cc1ccc2c(c1C)CN(C(C)C)CC2c1ccccc1 (stereo not drawn)
- IC50 [1]: 6280 nM
- IC50 [2]: 11000 nM

SMILES: CN(C)C(=O)N1Cc2c(ccc3c2OCC3)C(c2cccc(O)c2)C1 (stereo not drawn)
- IC50 [1]: 235 nM
- IC50 [2]: 639 nM

SMILES: Cc1ccc2c(c1C)CN(CCCCN)CC2c1ccccc1 (stereo not drawn)
- IC50 [1]: 2370 nM
- IC50 [2]: 4650 nM
